The source of these data is ChEMBL document CHEMBL4354867, “Validation and Characterization of Five Distinct Novel Inhibitors of Human Cytomegalovirus” (J Med Chem, 2020).

Structures are written as SMILES. Calls of active or inactive are those of the source. No cut-off for these calls is given here. A value given as a limit tells only on which side of the number the result lay.

Series [1] has as its system Human betaherpesvirus 5. The experiment in a line: Antiviral activity against HCMV Towne infected in human HFF cells assessed as reduction in plaque formation treated with compound following viral infection and incubated for 8 to 10 days by crystal violet staining based assay. Type of series: functional, organism-based. Particulars: Human betaherpesvirus 5, strain Towne.

The subject of series [2] is Human betaherpesvirus 5. The experiment in a line: Antiviral activity against GCV-resistant HCMV Towne infected in human HFF cells assessed as reduction in plaque formation treated with compound following viral infection and incubated for 8 to 10 days by crystal violet staining based assay. Conditions: Human betaherpesvirus 5, strain Towne. In kind it is functional, organism-based.

Series [3] concerns Human betaherpesvirus 5. The experiment in a line: Antiviral activity against HCMV TB40 infected in human HFF cells assessed as reduction in plaque formation treated with compound following viral infection and incubated for 8 to 10 days by crystal violet staining based assay. In kind it is functional, organism-based. Conditions: Human betaherpesvirus 5, TB40, HFF.
Series [4] relates to HFF. The experiment in a line: Cytotoxicity against human HFF cells assessed as reduction in cell viability incubated for 72 hrs or 10 days by MTT assay. Type of series: cell-based. An outline of the steps: (§1)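 MTT assay on uninfected cells exposed to compound for 72 h or 8–10 days, matching the antiviral assay durations. MTT (5 mg/mL stock in PBS) added, then 2–3 h at 37 °C. Formazan absorbance read at 560 nm.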
A general note: Formazan colour is commonly taken as a measure of viable cells.

In series [5] the test system is Human alphaherpesvirus 1. The experiment in a line: Antiviral activity against HSV 1 infected in African green monkey Vero cells assessed as reduction in plaque formation incubated for 36 hrs by crystal violet staining based assay. Type of series: functional, organism-based. Conditions: vero. An outline of the steps: (§2)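 Plaque reduction in Vero cells: virus adsorbed 60 min, then compound added in a carboxymethylcellulose overlay. Plaques counted after 36 h by crystal violet staining.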

For series [6], the system named is Human alphaherpesvirus 2. The experiment in a line: Antiviral activity against HSV 2 infected in African green monkey Vero cells assessed as reduction in plaque formation incubated for 36 hrs by crystal violet staining based assay. Type of series: functional, organism-based. Conditions: vero. The method, boiled down: as §2
For series [7], the system named is Human gammaherpesvirus 4. The experiment in a line: Antiviral activity against EBV infected in human AKATA cells assessed as reduction in IgG-induced lytic virus replication measured at 48 hrs post-lytic induction by qRT-PCR analysis. In kind it is functional, organism-based. (In general: Quantitative PCR measures a nucleic acid by following its amplification.)

The nature of series [8]: Antiviral activity against Mouse Cytomegalovirus Smith (ATCC VR-1399) infected in mouse MEF cells assessed as reduction in plaque formation measured after 3 days by crystal violet staining based assay. Type of series: functional, cell-based, Murine cytomegalovirus (strain Smith). Particulars: Murid betaherpesvirus 1, ATCC VR-1399, MEF, 72 h; read-out: EC50. An outline of the steps:
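Plaque reduction with MCMV Smith in mouse embryonic fibroblasts, with compound in a carboxymethylcellulose overlay. Assay ended at 3 days and plaques counted after crystal violet staining.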

Series [9] deals with Human betaherpesvirus 5. Briefly: Antiviral activity against pp28-luciferase expressing HCMV Towne infected in human HFF cells assessed as reduction in viral replication treated with compound at 24 hrs post viral infection at MOI of 1 PFU/cell and measured after 3 days by luciferase reporter gene assay. In kind it is functional, organism-based. Conditions: strain Towne. An outline of the steps: (§3)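 Time-of-addition in HFFs infected with HCMV Towne (MOI 1). Add-on: compound added at 0, 6, 24 or 48 hpi. Removal: compound added right after infection and washed out after 0, 6, 24 or 48 h. Luciferase read at 72 hpi.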
On the technique in general: In a reporter assay the amount or activity of a reporter protein is the signal.

Series [10] has as its system Human betaherpesvirus 5. The experiment in a line: Antiviral activity against pp28-luciferase expressing HCMV Towne infected in human HFF cells assessed as reduction in viral replication treated with compound immediately after viral infection at MOI of 1 PFU/cell followed by compound washout after 6 hrs and measured after 3 days by luciferase reporter gene assay. In kind it is functional. Conditions: strain Towne. The method, boiled down:
as §3

Series [11] relates to Human betaherpesvirus 5. Briefly: Antiviral activity against HCMV Towne infected in human HFF cells assessed as reduction in plaque formation treated with compound following viral infection at MOI of 1 PFU/cell and measured at 10 days post-infection in presence of letermovir by crystal violet staining based assay. Type of series: functional, organism-based. Conditions: Human betaherpesvirus 5, strain Towne, 240 h.

Series [12] has as its system Human betaherpesvirus 5. The experiment in a line: Antiviral activity against HCMV TB40 infected in human HFF cells assessed as reduction in plaque formation treated with compound following viral infection at MOI of 100 PFU/wells measured at 10 days post-infection in presence of GCV by crystal violet staining based assay. In kind it is functional, organism-based. Particulars: Human betaherpesvirus 5, TB40, HFF, 240 h. An outline of the steps:
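HFFs were infected at about 100 plaques/well and adsorbed for 90 min. They were then overlaid with DMEM containing 0.5% carboxymethylcellulose, 4% FBS and drugs, and incubated at 37 °C. A dose-response of each drug alone gave its EC₅₀. Combinations started at twice each EC₅₀, followed by two-fold serial dilutions. Plaques were counted after crystal violet staining. The Bliss coefficient is observed over expected fold inhibition (>1 synergy, <1 antagonism, =1 additive).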

The subject of series [13] is MEF. The experiment in a line: Cytotoxicity against mouse MEF cells assessed as reduction in cell viability at >=10 uM incubated for 72 hrs or 8 to 10 days by MTT assay. In kind it is cell-based. The method, boiled down: as §1
Series [14] deals with Human betaherpesvirus 5. The experiment in a line: Antiviral activity against pp28-luciferase harboring UL97 C607Y mutant expressing GCV-resistant HCMV Towne infected in human HFF cells assessed as reduction in viral replication at 0.5 to 3 uM treated with compound following viral infection at MOI of 0.1 PFU/cell and measured at 72 hrs post infection by luciferase reporter gene assay. In kind it is functional, organism-based. Particulars: strain Towne. The method, boiled down:
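HFFs infected with GCV-resistant pp28-luciferase Towne (MOI 0.1), then treated with a compound dilution series. Luciferase, driven by the UL99 late promoter, read in cell lysates at 72 hpi. Data are mean ± SD of triplicates from a single experiment.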

The test system of series [15] is Human betaherpesvirus 5. Briefly: Antiviral activity against HCMV TB40 infected in human HFF cells assessed as reduction in plaque formation at 0.5 to 3 uM treated with compound following viral infection at […] measured after 8 days by crystal violet staining analysis. Type of series: functional, organism-based. An outline of the steps:
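HFFs (2 × 10⁵/well) infected with HCMV TB40 at about 100 plaques/well for 90 min. Inoculum removed, then DMEM with 0.5% CMC, 4% FBS and compound added. Incubated at 37 °C; plaques stained with crystal violet and counted at 8 dpi. Experiment repeated three times; one representative shown.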

The subject of series [16] is Human betaherpesvirus 5. Briefly: Inhibition of viral protein expression in HCMV Towne infected in human HFF cells assessed as reduction in IE2 expression at 1 to 10 uM treated with compound following viral infection at MOI of 1 PFU/cell measured at 72 hrs post infection by Western blot analysis. Particulars: strain Towne. In kind it is functional, organism-based. The method, boiled down:
(§4)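 HFFs infected with HCMV Towne (MOI 1), then treated with compound. Lysates taken at 72 hpi, equal protein loaded on 8–10% Tris-glycine SDS-PAGE and transferred to PVDF. Primary antibodies overnight at 4 °C, HRP secondary, chemiluminescent detection; β-actin as loading control.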

The test system of series [17] is Human betaherpesvirus 5. The experiment in a line: Inhibition of viral protein expression in HCMV Towne infected in human HFF cells assessed as reduction in IE1 expression at 1 to 10 uM treated with compound following viral infection at MOI of 1 PFU/cell measured at 72 hrs post infection by Western blot analysis. Type of series: functional, organism-based. Conditions: strain Towne. An outline of the steps: as §4

Series [18] has as its system Human betaherpesvirus 5. Briefly: Antiviral activity against HCMV Towne infected in human HFF cells assessed as reduction in viral DNA replication at 3 uM treated with compound following viral infection at MOI of 0.1 PFU/cell by US17 real time PCR analysis. Type of series: functional, organism-based. Particulars: strain Towne. An outline of the steps: (§5)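 At set time points supernatants were harvested and cells lysed for DNA. Cell-associated viral DNA and supernatant viral DNA quantified by real-time PCR targeting a 151-bp conserved US17 region.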

In series [19] the test system is Human betaherpesvirus 5. Briefly: Antiviral activity against HCMV Towne infected in human HFF cells assessed as reduction in viral DNA yields in the supernatant at 3 uM treated with compound following viral infection at MOI of 0.1 PFU/cell by US17 real time PCR analysis. In kind it is functional, organism-based. Conditions: strain Towne. The method, boiled down:
as §5

Take `CC(C)NC(=O)C1CCN(C(=O)c2cc3sccc3n2Cc2ccc(Cl)cc2)CC1`: the concentration giving a half-maximal response (EC50) is 4610 nM in series [1]; 1400 nM in series [2]; 1180 nM in series [3]; “Not Active” in series [5]; “Not Active” in series [6]; “Not Active” in series [7]. Moreover, the concentration for a half-maximal effect (EC50) worked out at 1000 nM in [8], 3190 nM in series [11] and 1510 nM in [12]. Also, the CC50 in series [4] is over 200000 nM. In addition, in series [9], the outcome was inactive. Further, the result in series [10], in series [14], in [15], in [18] and in series [19] was Active. Also, the Activity result in [13] is “Toxic”. For the same compound, the inhibition result in [16] and in [17] was “Active” throughout.

For orientation: EC50 means the concentration that produces a half-maximal response. Usually CC50 stands for the concentration giving 50% cytotoxicity.
